UHRF1 MBD2 ctr – UHRF1 methylated DNA binding inhibitors, primary screen, counter-screen for MBD2 inhibitor project, biochemical, TR-FRET, human UHRF1, single concentration | E3 ubiquitin-protein ligase UHRF1 (Homo sapiens), Q96T88 | UHRF1 binding to methylated oligo | inhibition, % at 4.4 µM | hit rate 0.75% among 370,000; in the data active = inhibition above about 21%;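 note: UHRF1 SRA domain binding a hemimethylated CpG hairpin DNA probe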
Target sequence (Q96T88 whole entry, looked up, the tested form may be a part): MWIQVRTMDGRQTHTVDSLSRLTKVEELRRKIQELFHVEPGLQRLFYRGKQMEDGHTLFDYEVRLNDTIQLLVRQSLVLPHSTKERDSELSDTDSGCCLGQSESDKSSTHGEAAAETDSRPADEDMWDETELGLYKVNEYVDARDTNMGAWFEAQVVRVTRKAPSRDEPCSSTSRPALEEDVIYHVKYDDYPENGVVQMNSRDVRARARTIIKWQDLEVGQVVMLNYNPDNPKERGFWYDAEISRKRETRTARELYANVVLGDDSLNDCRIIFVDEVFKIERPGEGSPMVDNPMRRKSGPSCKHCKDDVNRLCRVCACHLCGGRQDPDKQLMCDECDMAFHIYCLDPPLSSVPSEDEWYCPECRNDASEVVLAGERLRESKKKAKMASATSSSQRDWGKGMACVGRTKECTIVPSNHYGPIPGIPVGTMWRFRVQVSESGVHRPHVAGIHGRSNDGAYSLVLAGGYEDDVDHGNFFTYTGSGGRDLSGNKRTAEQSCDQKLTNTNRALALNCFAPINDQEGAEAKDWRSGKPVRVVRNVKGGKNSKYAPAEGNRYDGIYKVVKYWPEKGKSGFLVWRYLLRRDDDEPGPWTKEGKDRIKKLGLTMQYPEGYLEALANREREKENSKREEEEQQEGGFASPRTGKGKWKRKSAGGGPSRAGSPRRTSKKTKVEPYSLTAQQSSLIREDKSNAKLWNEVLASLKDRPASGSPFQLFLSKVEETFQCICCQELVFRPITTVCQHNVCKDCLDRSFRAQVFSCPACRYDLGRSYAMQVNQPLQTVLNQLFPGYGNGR
TDP2 inh – human TDP2 enzyme inhibitors, primary screen, biochemical, epi absorbance, recombinant enzyme. Tyrosyl-DNA phosphodiesterase 2 (Homo sapiens), O95551. T5PNP hydrolysis, p-nitrophenol absorbance 415 nm. inhibition, % at 12.8 µM. hit rate 0.34% among 370,000;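 active = inhibition above the mean of all tested compounds plus 3 SD, set per campaign, cut at about 25% in these data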
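Evaluation: % inhibition relative to enzyme-containing and enzyme-free wells. Material: recombinant human TDP2. Benchmarks: enzyme-free and DMSO wells. Timing: enzyme reaction with compound for 2 h at 37 °C. Compound dosing: 12.8 µM only. Measured by: p-Nitrophenol epi absorbance. Reagent: T5PNP substrate at 5 mM, a TopII-DNA adduct mimic. Replication: single well per compound.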
NSD2 HMT inh – NSD2 histone methyltransferase inhibitors, primary screen, biochemical, AlphaScreen, single concentration, set 2 | NSD2 peptide methylation, 120 min | Histone-lysine N-methyltransferase NSD2 (Homo sapiens), O96028 | inhibition, % at 12.5 µM | hit rate 0.54% among 310,000; in the data active = inhibition above about 50%
CASP6 VEID inh – human caspase-6 inhibitors, primary screen, biochemical, VEID-R110 fluorescence, single point, set 2. P55212. purified caspase-6, Z-VEID-R110 cleavage fluorescence. inhibition, % at 12.5 µM. hit rate 0.53% among 350,000. AID 686996, 2013;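 active = mean inhibition across replicates at least about 35%, with every replicate also reaching that limit, limit read from the data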
MBD2 inh – inhibitors of MBD2 binding to methylated DNA, primary screen, biochemical, TR-FRET, DNA-binding domain, human | Methyl-CpG-binding domain protein 2 (Homo sapiens), Q9UBB5 | MBD2 binding to methylated oligonucleotide | inhibition, % at 4.4 µM | hit rate 0.31% among 370,000 | AID 686964, 2013; in the data active = inhibition above about 13%
LEDGF integ inh – blockers of LEDGF/p75-dependent integrase strand transfer – biochemical, TR-FRET, high throughput, primary screen. HIV-1 integrase (with human LEDGF/p75). TR-FRET IN-LEDGF/p75 DNA integration, Eu/Cy5. inhibition, % at 3.7 µM. hit rate 0.64% among 370,000;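 active = inhibition above the screen-wide mean plus 3 SD, cut at about 13% in these data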;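 note: signal is the Cy5 over europium emission ratio at 671 and 618 nm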
Alpha artifact – AlphaScreen signal interference with preloaded methylated product, dose response, artefact control for NSD2 inhibitor project, biochemical, cherry-picked samples; shares compounds with NSD2 HMT inh; AlphaScreen artifact counterscreen, preloaded methylated H4 peptide; AC35, µM (series often up to 10 µM); hit rate 9.4% among 1,500; AID 1053174, 2014; call rule not given here
Hits are given with their value; i = inactive; nt = not tested or not shown. A selection: hits, their analogues and other compounds. The true share with any hit is near 1.9%.

SMILES	UHRF1 MBD2 ctr	TDP2 inh	NSD2 HMT inh	CASP6 VEID inh	MBD2 inh	LEDGF integ inh	Alpha artifact
CNS(=O)(=O)c1cc(NC(=O)CCCNC(=O)c2ccc(Cl)cc2)ccc1C	i	i	67	i	i	i	i
C[C@H](CO)N1C[C@H](C)[C@H](CN(C)Cc2ccc(C(=O)O)cc2)Oc2ccc(NC(=O)Cn3cnnn3)cc2C1=O	nt	nt	nt	i	nt	nt	nt
CCC(=O)N1Cc2cc(C(=O)N3CCN(C)CC3)nc(-c3cccc(-c4cccnc4)c3)c2[C@H]1CCO	nt	nt	nt	i	nt	nt	nt
S=C(NCc1ccccc1)Nc1cccc2cnccc12	i	i	i	i	i	i	nt
CNCc1ccccc1OCc1ccc(F)cc1	i	i	60	i	i	i	i
O=C(NC[C@@H]1[C@@H](c2ccccc2)[C@@H](CO)N1CC1CCCC1)c1ccccc1	nt	nt	nt	i	nt	nt	nt
CCOc1ccc(S(=O)(=O)N2CCCC(C(=O)NCCN3CCOCC3)C2)cc1Cl (configuration not stated)	i	i	83	i	i	i	i
Cc1ccc(Nc2nc(-c3ccc(O)c(O)c3)cs2)nc1	i	i	88	i	i	i	i
COc1ccccc1CN(Cc1cc2cc3c(cc2[nH]c1=O)OCCO3)Cc1nnnn1Cc1ccco1	i	i	60	nt	i	i	i
Cc1csc(SCC(=O)Nc2ccc3c(c2)OCCO3)n1	i	i	62	i	i	i	i
COC(=O)c1ccc(Cn2cnc3c(sc4nc(N5CCOCC5)c5c(c43)CCCC5)c2=O)o1	i	i	75.1	nt	i	i	i
CNC(=O)C[C@@H]1CC[C@@H]2[C@H](COC[C@@H](O)CN2Cc2ccncc2)O1	nt	nt	nt	i	nt	nt	nt
CCCCCNc1nc(NCCCO)c(C#N)c2c1CN(C)CC2	i	i	51	nt	i	i	i
O=C(NCc1ccc(Cl)cc1)c1ccc(S(=O)(=O)N2CCCCC2)cc1	i	i	53	i	i	i	i
CN(C)CCC(=O)N1C/C(=C/c2ccccc2)C(=O)/C(=C\c2ccccc2)C1	i	i	50	i	i	i	i
Cc1ccccc1-c1ocnc1C(=O)Nc1ccccc1NC(=O)c1ccccn1	i	i	74	i	i	i	i
Cc1ccc(NCC(=O)c2ccccc2)cc1Cl	i	i	i	nt	i	i	nt
Cc1ccc(NC(=O)CCN2CCN(C/C=C/c3ccccc3)CC2)cc1C	i	i	64	nt	i	i	i
Oc1ccc2c(c1)OCC1(O)Cc3cc(O)c(O)cc3C21 (configuration not stated)	i	i	nt	i	i	i	nt
COc1cccc(-n2nnnc2SCC(=O)Nc2nc3c(s2)CCCC3)c1	i	i	i	nt	i	i	nt
CCc1ccc(N2CN=c3s/c(=C\c4ccccc4)c(=O)n3C2)cc1	i	i	61	i	i	i	i
CCC1(c2ccc(F)cc2)NC(=O)N(CC(=O)N(CCC#N)c2ccccc2)C1=O (configuration not stated)	i	i	60	i	i	i	i
COc1cc(NC(=O)c2ccccc2)c(OC)cc1NC(=O)CSc1[nH]c(=O)cc(C)c1C#N	i	i	130	i	i	i	i
CC(C)CN(C(=O)COC(=O)c1cccs1)c1c(N)n(Cc2ccccc2)c(=O)[nH]c1=O	i	i	i	i	i	i	nt
N#CC1=C(N)Oc2n[nH]c(-c3ccccc3)c2C1c1cccnc1 (configuration not stated)	i	i	i	nt	i	i	nt
SMILES	UHRF1 MBD2 ctr	TDP2 inh	NSD2 HMT inh	CASP6 VEID inh	MBD2 inh	LEDGF integ inh	Alpha artifact
CC1=NN(c2ccccc2)C(=O)C1C(=S)SC1CC(=O)NC1=O (configuration not stated)	i	i	i	nt	i	i	nt
CNC(=S)N(CCc1cccc(C)c1)Cc1cc2cc(OC)c(OC)cc2[nH]c1=O	i	i	nt	i	i	i	nt
Cc1cc(Cl)c(OCCCCN2CCOCC2)c(Br)c1	i	i	i	i	i	i	nt
O=[N+]([O-])c1ccccc1-c1ccc(C(=S)N2CCCC2)o1	i	i	65	i	i	i	i
C[C@@H]1CCCCO[C@H](CN(C)C(=O)c2ccncc2)[C@@H](C)CN([C@H](C)CO)C(=O)c2cc(NS(C)(=O)=O)ccc2O1	nt	nt	nt	i	nt	nt	nt
CSc1nsc(SCC(=O)Nc2cccc(NC(C)=O)c2)n1	i	i	63	i	i	i	i
O=C(CNc1ccc(F)cc1)N/N=C/c1c(O)ccc2ccccc12	i	i	70	i	i	i	i
O=c1[nH]nc(Br)c(=O)n1C(c1ccccc1)c1ccccc1	i	i	51	i	i	i	i
C[N+](C)(C)CCC(=O)N1C/C(=C/c2ccccc2)C(=O)/C(=C\c2ccccc2)C1	i	i	50	i	i	i	i
Cc1ccccc1CC1(CO)CCCN(C(=O)CCC(=O)c2ccccc2)C1 (configuration not stated)	i	i	i	i	i	i	nt
COc1ccc(-c2ccc(C(=O)Nc3cccc(F)c3)c3occc23)c(C)c1	i	i	i	i	i	i	nt
CCOC(=O)/C(C#N)=C/c1ccc(OC(=O)c2ccccn2)cc1	i	i	i	i	i	i	nt
O=C1/C(=C/c2ccccc2)CN(C(=O)CCN2CCOCC2)C/C1=C\c1ccccc1	i	i	68	i	i	i	i
c1ccc(CN2CCN(c3nc(-c4ccccc4)nc(-n4ccnc4)n3)CC2)cc1	nt	nt	62.7	nt	nt	nt	i
COc1ccc(CNC(=O)C[C@@H]2CC[C@H](NC(=O)c3cccc(F)c3)[C@@H](CO)O2)cc1	nt	nt	nt	i	nt	nt	nt
COc1ccc(CN(C(=O)CN2C(=O)NC3(CCC(C)CC3)C2=O)C(C)Cc2cccs2)cc1 (configuration not stated)	i	i	55	i	i	i	i
C[C@H]1CN([C@@H](C)CO)C(=O)c2cc(C#CCN(C)C)cnc2O[C@H]1CN(C)Cc1ccccc1	nt	nt	nt	i	nt	nt	nt
COc1cc(CN2CC3(CN(C(=O)c4cccnc4)C3)c3c([nH]c4cc(OC)ccc34)[C@H]2CO)cc(OC)c1	nt	nt	nt	i	nt	nt	nt
CCCNC(=O)[C@H]1[C@H](CO)[C@H]2Cn3c(cccc3=O)[C@H]2N1Cc1ccccn1	nt	nt	nt	i	nt	nt	nt
